# Results of several laboratories.
# Protocols differ between the studies behind these lines.
# DRD2: D(2) dopamine receptor (DRD2, Homo sapiens, UniProt P14416)
# ADORA3: Adenosine receptor A3 (ADORA3, Homo sapiens, UniProt P0DMS8)
# BRAF V600E: Serine/threonine-protein kinase B-raf (BRAF, Homo sapiens, UniProt P15056, V600E)
Compound,target,test,setting,inhibition
CC(O)c1ccc(-c2ccc(CNCCc3ccc(S(N)(=O)=O)cc3)o2)cc1 (stereo not drawn),DRD2,"enzyme activity, inhibitor",10 µM,22.1%
O=C(c1ccc(Cl)cc1)N(Cc1ccccc1)C1CCCCC1,"Type-1 angiotensin II receptor (AGTR1, Homo sapiens, UniProt P30556)",cell-free assay,10 µM,-0.9%
CCC(C)N1CCCn2c1nc1c2c(=O)n(C)c(=O)n1C (stereo not drawn),ADORA3,"ligand displacement, radioligand","10 µM, cell membranes",14%
COc1ccc(-c2csc(NN=C(CS(=O)(=O)c3ccccc3)c3ccc(F)cc3)n2)cc1,BRAF V600E,"enzyme activity, inhibitor, ATP luminescence",0.1 µM,51%
C[C@@]1(c2cccc(Nc3ccc(C4CC4)nc3)c2Cl)CC(=O)N(C2CCOCC2)C(=N)N1,"Beta-secretase 1 (BACE1, Homo sapiens, UniProt P56817)","enzyme activity, inhibitor, FRET",10 µM,52%
Nc1ncnc2[nH]cnc12,ADORA3,"ligand displacement, radioligand","30 µM, cell membranes",13%
Nc1ccc2c(c1)CCCn1nnnc1-2,"Protein mono-ADP-ribosyltransferase PARP16 (PARP16, Homo sapiens, UniProt Q8N5Y8)","enzyme activity, inhibitor",10 µM,53%
[N-]=[N+]=N[C@@H](CC(=O)NO)Cc1ccc2ccccc2c1,"Endoplasmic reticulum aminopeptidase 2 (ERAP2, Homo sapiens, UniProt Q6P179)","enzyme activity, inhibitor, fluorescence",300 µM,24%
CC(=O)N[C@H]1CSSC[C@@H](C(=O)N[C@H](Cc2c[nH]c3ccccc23)C(N)=O)NC(=O)[C@@H](Cc2ccccc2)NC(=O)[C@H](CCCNC(=N)N)NC1=O,"Melanocyte-stimulating hormone receptor (MC1R, Homo sapiens, UniProt Q01726)","ligand displacement, radioligand","10 µM, 40 min",0%
Cc1ccc(C(CS(=O)(=O)c2ccccc2)=NNc2nc(C)c(N=Nc3cccc(C)c3)s2)cc1,BRAF V600E,"enzyme activity, inhibitor, ATP luminescence",10 nM,35%
NS(=O)(=O)c1ccc(CCNCc2cccc3ccccc23)cc1,DRD2,"enzyme activity, inhibitor",10 µM,42.2%
Cn1cnc(Br)c1C1=CN(c2ncnc3[nH]cnc23)CCS1,"Serine/threonine-protein kinase Nek5 (NEK5, Homo sapiens, UniProt Q6P3R8)","enzyme activity, inhibitor, radiometric",50 nM,18.7%
COCCOc1ccc(N2CCN(CCn3ncc4c3nc(N)n3nc(-c5ccco5)nc43)CC2)cc1,ADORA3,"ligand displacement, radioligand","10 µM, cell membranes",35%
C=CCn1c(SCC(=O)NC2=NN(c3ccccc3)C(=O)C2)nnc1-c1cccs1,DRD2,"enzyme activity, inhibitor",10 µM,-12.8%
Cc1ccc(C(CS(=O)(=O)c2ccccc2)=NNC2=NC(=O)C(=NNc3ccc([N+](=O)[O-])cc3)S2)cc1,BRAF V600E,"enzyme activity, inhibitor, ATP luminescence",10 µM,89%
CC(C)CC(C)N1CCCn2c1nc1c2c(=O)n(C)c(=O)n1C (stereo not drawn),ADORA3,"ligand displacement, radioligand","10 µM, cell membranes",22%
Cc1ccc(C(CS(=O)(=O)c2ccccc2)=NNC(N)=S)cc1,BRAF V600E,"enzyme activity, inhibitor, ATP luminescence",10 µM,88%
Oc1cccc(Nc2nc(-c3ccc(F)cc3F)cs2)c1,"Neuropeptide Y receptor type 1 (NPY1R, Homo sapiens, UniProt P25929)",cell-free assay,10 µM,-16.2%
Cc1ccc(C(CS(=O)(=O)c2ccccc2)=NNc2nc(C)c(N=Nc3ccccc3)s2)cc1,BRAF V600E,"enzyme activity, inhibitor, ATP luminescence",0.1 µM,42%
Cc1ccc(Nc2nccc(N(C)c3ccc4c(C)n(C)nc4c3)n2)cc1S(N)(=O)=O,"Tyrosine-protein kinase Blk (Blk, Mus musculus, UniProt P16277)","enzyme activity, inhibitor",0.3 µM,9%
Cc1ccc(C(CS(=O)(=O)c2ccccc2)=NN=C2N=C(c3ccc(C)cc3)CS2)cc1,BRAF V600E,"enzyme activity, inhibitor, ATP luminescence",10 nM,22%
O=C1N=C(N2CCCCN2)S/C1=C\c1ccc(F)cc1O,ADORA3,"ligand displacement, radioligand",10 µM,27%
Cc1ccc(N=Nc2sc(NN=C(CS(=O)(=O)c3ccccc3)c3ccc(C)cc3)nc2C)cc1,BRAF V600E,"enzyme activity, inhibitor, ATP luminescence",1 µM,73%
NS(=O)(=O)c1ccc(CCNCc2ccc(-c3ccccc3F)o2)cc1,DRD2,"enzyme activity, inhibitor",10 µM,34.6%
